Experimental data gathered from unrelated publications.

C#CC[C@]1(O)C[C@@H]2c3cc(OCc4cc(C)cc(C)c4)c(OCc4cc(C)cc(C)c4)cc3CCN2[C@@H](C)C1 — IC50 (ASPC1; cell growth or viability, MTT): 791 nM
COc1ccc([S+]([O-])c2ccc(C)cc2)c(OC)c1OC (stereo not shown) — IC50 (tubulin polymerisation, inhibitor, absorbance; pH 6.6): > 40000 nM
COc1cc(Nc2nccc(-c3cnn4nc(OC)ccc34)n2)cc(C(F)(F)F)c1 — IC50 (ASPC1; cell growth or viability, ATP luminescence): 980 nM
C=CS(=O)(=O)Nc1ccc(CCn2cc(C[C@@]3(O)C[C@@H]4c5cc(OCc6cc(C)cc(C)c6)c(OCc6cc(C)cc(C)c6)cc5CCN4[C@@H](C)C3)nn2)cc1 — IC50 (ASPC1; cell growth or viability, MTT): 1880 nM
CC(C)C[C@H](NC(=O)[C@H](Cc1ccccc1)NC(=O)c1cnccn1)B(O)O — IC50 (HCC1569; cell growth or viability, ATP luminescence): 4.9 nM
Cc1cc(Nc2ncc(Cl)c(Nc3ccccc3S(=O)(=O)C(C)C)n2)c(OC(C)C)cc1C1CCNCC1 — inhibition (KARPAS-299; cell growth or viability, MTT; 0.02058 µg/mL, 72 h): 22.4%
COc1ccc(Sc2ccc(C)cc2)c(OC)c1OC — IC50 (tubulin polymerisation, inhibitor, absorbance; pH 6.6): > 40000 nM
C/C=C/C(=O)Nc1ccc(CCn2cc(C[C@@]3(O)C[C@@H]4c5cc(OCc6cc(C)cc(C)c6)c(OCc6cc(C)cc(C)c6)cc5CCN4[C@@H](C)C3)nn2)cc1 — IC50 (ASPC1; cell growth or viability, MTT): 870 nM
COc1ccc(Sc2ccc(OC)c(OC)c2OC)cc1 — IC50 (tubulin polymerisation, inhibitor, absorbance; pH 6.6): 16000 nM
C[C@@H](Oc1cc(-c2cnn(C3CCNCC3)c2)cnc1N)c1c(Cl)ccc(F)c1Cl — inhibition (KARPAS-299; cell growth or viability, MTT; 0.04 µg/mL, 72 h): 58.8%
